The source made the active and inactive calls. No cut-off for these calls is given here.
Columns and labels:
[1] = Induction of IFN-gamma secretion in human CD161+ CD3+ NKT cells at 10 ug/ml after 18 hrs relative to basal level; assay type: functional
In short: (§1)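 Human Vα24i NKT cell lines were expanded for 10 days on irradiated (3,000 rad) autologous immature DCs with 10 units/ml IL-2. The cells (1 × 10^5) were cocultured with 5 × 10^4 irradiated immature CD14+ DCs plus glycolipid at 10 μg/ml. Supernatants were collected at 18 h and read on a 22-plex Luminex bead panel. Triplicates, mean ± SD.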

[2] = Induction of IL2 secretion in human CD161+ CD3+ NKT cells at 10 ug/ml after 18 hrs relative to basal level; assay type: functional; in short: as §1
[3] = Induction of IL12p70 secretion in human CD161+ CD3+ NKT cells at 10 ug/ml after 18 hrs relative to basal level; assay type: functional; in short: as §1
[4] = Induction of IL12p40 secretion in human CD161+ CD3+ NKT cells at 10 ug/ml after 18 hrs relative to basal level; assay type: functional; in short: as §1
[5] = Induction of RANTES secretion in human CD161+ CD3+ NKT cells at 10 ug/ml after 18 hrs relative to basal level; assay type: functional; in short: as §1
[6] = Induction of MIPalpha secretion in human CD161+ CD3+ NKT cells at 10 ug/ml after 18 hrs relative to basal level; assay type: functional; in short: as §1
[7] = Induction of MCP1 secretion in human CD161+ CD3+ NKT cells at 10 ug/ml after 18 hrs relative to basal level; assay type: functional; in short: as §1
[8] = Induction of IL8 secretion in human CD161+ CD3+ NKT cells at 10 ug/ml after 18 hrs relative to basal level; assay type: functional; in short: as §1
[9] = Induction of TNFalpha secretion in human CD161+ CD3+ NKT cells at 10 ug/ml after 18 hrs relative to basal level; assay type: functional; in short: as §1
[10] = tested on: Mus musculus; assay: Increase in CD8/CD4 T cell ratio in BALB/c mouse at 2 ug, iv after 72 hrs by flow cytometry; assay type: functional, organism-based
[11] = tested on: TC1; assay: Antitumor activity in TC1 cells xenografted C57BL/6 mouse assessed as suppression of tumor growth at 2 ug, iv; assay type: functional, cell-based
In short: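 C57BL/6 mice (n = 5/group) were inoculated i.v. with TC-1 lung cancer cells. They were then treated i.v. with 2 μg glycolipid per mouse, or 100 μl of 1% DMSO, twice weekly for 4 weeks. Kaplan–Meier survival and body weight were followed, with tumor-free mice as an additional control.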

[12] = tested on: 4T1; assay: Antitumor activity in mouse 4T1 cells xenografted BALB/c mouse assessed as suppression of tumor growth at 2 ug, iv; assay type: functional, cell-based
In short: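 BALB/c mice (n = 6) were inoculated s.c. with 4T1 breast cancer cells. From day 3 they were treated i.v. with glycolipid or vehicle twice weekly for 4 weeks. Tumor volume was recorded every 3 days for 1 month, and survival was monitored up to 54 days.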

[13] = tested on: Mus musculus; assay: Induction of IFN-gamma secretion in BALB/c mouse serum at 2 ug, iv after 18 hrs relative to control; assay type: functional
In short: (§2)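 BALB/c mice received an i.v. injection of 100 μl of glycolipid diluted to 20 μg/ml in saline from DMSO stock, with 1% DMSO as vehicle. Serum cytokines/chemokines were measured at 2 and 18 h after injection.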

[14] = tested on: Mus musculus; assay: Induction of IL1-beta secretion in BALB/c mouse serum at 2 ug, iv after 18 hrs relative to control; assay type: functional; in short: as §2
[15] = tested on: Mus musculus; assay: Induction of IL2 secretion in BALB/c mouse serum at 2 ug, iv after 2 hrs relative to control; assay type: functional; in short: as §2
[16] = tested on: Mus musculus; assay: Induction of IL12p70 secretion in BALB/c mouse serum at 2 ug, iv after 18 hrs relative to control; assay type: functional; in short: as §2
[17] = tested on: Mus musculus; assay: Induction of IL12p40 secretion in BALB/c mouse serum at 2 ug, iv after 18 hrs relative to control; assay type: functional; in short: as §2
[18] = tested on: Mus musculus; assay: Induction of RANTES secretion in BALB/c mouse serum at 2 ug, iv after 2 hrs relative to control; assay type: functional; in short: as §2
[19] = tested on: Mus musculus; assay: Induction of MIPbeta secretion in BALB/c mouse serum at 2 ug, iv after 2 hrs relative to control; assay type: functional; in short: as §2
[20] = tested on: Mus musculus; assay: Induction of MCP1 secretion in BALB/c mouse serum at 2 ug, iv after 2 hrs relative to control; assay type: functional; in short: as §2
[21] = tested on: Mus musculus; assay: Induction of KC secretion in BALB/c mouse serum at 2 ug, iv after 2 hrs relative to control; assay type: functional; in short: as §2
[22] = tested on: Mus musculus; assay: Induction of TNFalpha secretion in BALB/c mouse serum at 2 ug, iv after 18 hrs relative to control; assay type: functional; in short: as §2
[23] = tested on: Mus musculus; assay: Induction of IL3 secretion in BALB/c mouse serum at 2 ug, iv after 2 hrs relative to control; assay type: functional; in short: as §2
[24] = tested on: Mus musculus; assay: Induction of GM-CSF secretion in BALB/c mouse serum at 2 ug, iv after 2 hrs relative to control; assay type: functional; in short: as §2
[25] = tested on: Mus musculus; assay: Induction of IL4 secretion in BALB/c mouse serum at 2 ug, iv after 2 hrs relative to control; assay type: functional; in short: as §2
[26] = tested on: Mus musculus; assay: Induction of IL6 secretion in BALB/c mouse serum at 2 ug, iv after 2 hrs relative to control; assay type: functional; in short: as §2
[27] = tested on: Mus musculus; assay: Induction of IL10 secretion in BALB/c mouse serum at 2 ug, iv after 18 hrs relative to control; assay type: functional; in short: as §2
[28] = tested on: Mus musculus; assay: Induction of IL13 secretion in BALB/c mouse serum at 2 ug, iv after 2 hrs relative to control; assay type: functional; in short: as §2
[29] = Induction of IL3 secretion in human CD161+ CD3+ NKT cells at 10 ug/ml after 18 hrs relative to basal level; assay type: functional; in short: as §1
[30] = Induction of GM-CSF secretion in human CD161+ CD3+ NKT cells at 10 ug/ml after 18 hrs relative to basal level; assay type: functional; in short: as §1
[31] = Induction of IL15 secretion in human CD161+ CD3+ NKT cells at 10 ug/ml after 18 hrs relative to basal level; assay type: functional; in short: as §1
[32] = Induction of IL4 secretion in human CD161+ CD3+ NKT cells at 10 ug/ml after 18 hrs relative to basal level; assay type: functional; in short: as §1
[33] = Induction of IL6 secretion in human CD161+ CD3+ NKT cells at 10 ug/ml after 18 hrs relative to basal level; assay type: functional; in short: as §1
[34] = Induction of IL10 secretion in human CD161+ CD3+ NKT cells at 10 ug/ml after 18 hrs relative to basal level; assay type: functional; in short: as §1
[35] = Induction of IL13 secretion in human CD161+ CD3+ NKT cells at 10 ug/ml after 18 hrs relative to basal level; assay type: functional; in short: as §1
[36] = tested on: NKT; assay: Stimulation of cell expansion of human invariant CD161+/ Valpha24+/ CD56+/ CD3+ NKT cells by flow cytometry method; assay type: functional, cell-based
In short: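 CD56+ NK/NKT mixtures (2 × 10^6) were isolated from human leukopaks with anti-CD56 microbeads. They were cocultured with 4 × 10^5 autologous immature CD14+ DCs pulsed with glycolipid at 3 μg/ml, or with 0.3% DMSO, on day 2 for 18 h. Suspension cells were then transferred and kept in 100 units/ml IL-2 with fresh medium every 3 days. On day 9, CD161+/Vα24TCR+ cells were gated by flow cytometry and total Vα24i NKT cells counted. Triplicates, mean ± SD.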

[37] = tested on: HeLa; assay: Activation of TCR in human HeLa cells overexpressing CD1d assessed as increase in CD3epsilon phosphorylation; assay type: cell-based
In short: (§3)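 Human HeLa, HeLa-CD1d or autologous immature DCs were loaded with glycolipid at 10 μg/ml, or DMSO, for 2 h. Then 3 × 10^5 naïve CD161+/CD3+ NKT cells were added; these were bead-isolated and kept in 100 units/ml IL-2. After 5–10 min the cells were washed and lysed at 4°C. Phospho-CD3ε, ERK1/2 (Thr-185/Tyr-187) and CREB (Ser-133) were read by Luminex bead assay as median fluorescence normalized to total protein, expressed as fold over 1% DMSO.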

[38] = tested on: dendritic; assay: Activation of TCR in human immature dendritic cells assessed as increase in CD3epsilon phosphorylation; assay type: cell-based; in short: as §3
[39] = tested on: HeLa; assay: Activation of TCR in human HeLa cells overexpressing CD1d assessed as increase in ERK1/2 phosphorylation; assay type: cell-based; in short: as §3
[40] = tested on: dendritic; assay: Activation of TCR in human immature dendritic cells assessed as increase in ERK1/2 phosphorylation; assay type: cell-based; in short: as §3
[41] = tested on: HeLa; assay: Activation of TCR in human HeLa cells overexpressing CD1d assessed as increase in CREB phosphorylation; assay type: cell-based; in short: as §3
[42] = tested on: dendritic; assay: Activation of TCR in human immature dendritic cells assessed as increase in CREB phosphorylation; assay type: cell-based; in short: as §3
[43] = tested on: Mus musculus; assay: Activation of B cells in BALB/c mouse at 2 ug, iv after 72 hrs by flow cytometry; assay type: functional, organism-based

`CCCCCCCCCCCCCC[C@@H](O)[C@@H](O)[C@H](CO[C@H]1O[C@H](CO)[C@H](O)[C@H](O)[C@H]1O)NC(=O)CCCCCCCc1ccccc1` gave an Activity [1] of 6.4, an Activity [2] of 6.1 and an Activity [3] of 4.7. For the same compound, the Activity [4] was 2.3, the Activity [5] was 1.7 and the Activity [6] was 3.3. It also gave an Activity [7] of 1, an Activity [8] of 1.8 and an Activity [9] of 8.1. For the same compound, the Activity [10] was “Active”, the Activity [11] was “Active” and the Activity [12] was “Active”. The Activity [13] was 48.3, the Activity [14] was 4.7 and the Activity [15] was 70.3. The Activity [16] was 2.6, the Activity [17] was 3.8 and the Activity [18] was 2.3. The Activity [19] was 3.8, the Activity [20] was 19.4 and the Activity [21] was 11. The Activity [22] was 22.4, the Activity [23] was 2.4 and the Activity [24] was 2.9. The Activity [25] was 53.1, the Activity [26] was 2.8 and the Activity [27] was 1.3. For the same compound, the Activity [28] was 10.9, the Activity [29] was 4.2 and the Activity [30] was 6.7. The Activity [31] was 2.8, the Activity [32] was 2.6 and the Activity [33] was 2.2. The Activity [34] was 2.3, the Activity [35] was 1.7 and the Activity [36] was “Active”. It also gave an Activity [37] of 10, an Activity [38] of 21.3 and an Activity [39] of 14.6. For the same compound, the Activity [40] was 48.3, the Activity [41] was 117 and the Activity [42] was 204. The Activity [43] was “Active”.

For `CCCCCCCCCCCCCCCCCCCCCCCCCC(=O)N[C@@H](CO[C@H]1O[C@H](CO)[C@H](O)[C@H](O)[C@H]1O)[C@H](O)[C@H](O)CCCCC`, the Activity [1] was 1.9, the Activity [2] was 1.5 and the Activity [3] was 1. It also gave an Activity [4] of 1.4, an Activity [5] of 1.8 and an Activity [6] of 2.7. It also gave an Activity [7] of 1.3, an Activity [8] of 1.6 and an Activity [9] of 2.2. For the same compound, the Activity [29] was 1.4, the Activity [30] was 4.7 and the Activity [31] was 2.1. The Activity [32] was 2.7, the Activity [33] was 1.8 and the Activity [34] was 1.5. The Activity [35] was 1.8, the Activity [37] was 5.9 and the Activity [38] was 12. It also gave an Activity [39] of 3.3, an Activity [40] of 18.6 and an Activity [41] of 20. It also gave an Activity [42] of 49.
